According to ChEMBL document CHEMBL4689842, “EUbOPEN Chemogenomics Library wave 1” (2021):

Tested on: Fibroblast
Test: Multiplex assay against human fibroblast
Type: toxicity, cell-based
How it was run: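 Values for tubulin, mitochondrial-mass and membrane-permeability phenotypes are per cents of cells with healthy nuclei. These cells were identified by CellPathfinder machine-learning gating of live cells that had been stained at seeding with Hoechst33342, BioTracker Green Microtubule Cytoskeleton Dye, MitoTracker Red and Annexin V Alexa Fluor 680 and imaged on a CQ1 microscope at 37°C and 5% CO2 after compound addition. The gating first set Hoechst high-intensity objects apart from normal cells, then split normal cells into healthy, pyknosed or fragmented nuclei, and pyknosed cells into mitotic or apoptotic.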

[1] = 12 h, 1 µM, compound concentration 1 uM, replicate 1
[2] = 12 h, 1 µM, compound concentration 1 uM, replicate 2
[3] = 12 h, 10 µM, compound concentration 10 uM, replicate 1
[4] = 12 h, 10 µM, compound concentration 10 uM, replicate 2
[5] = 24 h, 1 µM, compound concentration 1 uM, replicate 1
[6] = 24 h, 1 µM, compound concentration 1 uM, replicate 2
[7] = 24 h, 10 µM, compound concentration 10 uM, replicate 1
[8] = 24 h, 10 µM, compound concentration 10 uM, replicate 2
[9] = 48 h, 1 µM, compound concentration 1 uM, replicate 1
[10] = 48 h, 1 µM, compound concentration 1 uM, replicate 2
[11] = 48 h, 10 µM, compound concentration 10 uM, replicate 1
[12] = 48 h, 10 µM, compound concentration 10 uM, replicate 2

Structure (SMILES): CCc1cccc(CC)c1NC(=O)c1nn(C)c2c1CCc1cnc(Nc3ccc(N4CCN(C)CC4)cc3OC)nc1-2
- Population Apoptotic (%) [1]: 45%
- Population Fragmented Nuclei (%) [1]: 17%
- Population Healthy Nuclei (%) [1]: 47%
- Population Hoechst High Intensity Objects (%) [1]: 9%
- Population Membrane Permeable-Phenotype (%) [1]: 8%
- Population Mitochondria Different-Phenotype (%) [1]: 72%
- Population Mitotic Cells (%) [1]: 54%
- Population Normal (%) [1]: 90%
- Population Pyknosed Nuclei (%) [1]: 34%
- Population Tubulin-Different-Phenotype (%) [1]: 75%
- Total Cell Count [1]: 142
- Population Apoptotic (%) [2]: 50%
- Population Fragmented Nuclei (%) [2]: 54%
- Population Healthy Nuclei (%) [2]: 18%
- Population Hoechst High Intensity Objects (%) [2]: 25%
- Population Membrane Permeable-Phenotype (%) [2]: 0%
- Population Mitochondria Different-Phenotype (%) [2]: 75%
- Population Mitotic Cells (%) [2]: 50%
- Population Normal (%) [2]: 74%
- Population Pyknosed Nuclei (%) [2]: 27%
- Total Cell Count [2]: 59
- Population Apoptotic (%) [3]: 71%
- Population Fragmented Nuclei (%) [3]: 32%
- Population Healthy Nuclei (%) [3]: 46%
- Population Hoechst High Intensity Objects (%) [3]: 11%
- Population Membrane Permeable-Phenotype (%) [3]: 2%
- Population Mitochondria Different-Phenotype (%) [3]: 11%
- Population Mitotic Cells (%) [3]: 28%
- Population Normal (%) [3]: 88%
- Population Pyknosed Nuclei (%) [3]: 20%
- Population Tubulin-Different-Phenotype (%) [3]: 18%
- Total Cell Count [3]: 213
- Population Apoptotic (%) [4]: 20%
- Population Fragmented Nuclei (%) [4]: 51%
- Population Healthy Nuclei (%) [4]: 40%
- Population Hoechst High Intensity Objects (%) [4]: 21%
- Population Membrane Permeable-Phenotype (%) [4]: 3%
- Population Mitochondria Different-Phenotype (%) [4]: 30%
- Population Mitotic Cells (%) [4]: 80%
- Population Normal (%) [4]: 78%
- Population Pyknosed Nuclei (%) [4]: 7%
- Population Tubulin-Different-Phenotype (%) [4]: 23%
- Total Cell Count [4]: 82
- Population Apoptotic (%) [5]: 80%
- Population Fragmented Nuclei (%) [5]: 25%
- Population Healthy Nuclei (%) [5]: 29%
- Population Hoechst High Intensity Objects (%) [5]: 10%
- Population Membrane Permeable-Phenotype (%) [5]: 2%
- Population Mitochondria Different-Phenotype (%) [5]: 89%
- Population Mitotic Cells (%) [5]: 19%
- Population Normal (%) [5]: 89%
- Population Pyknosed Nuclei (%) [5]: 44%
- Population Tubulin-Different-Phenotype (%) [5]: 78%
- Total Cell Count [5]: 140
- Population Apoptotic (%) [6]: 100%
- Population Fragmented Nuclei (%) [6]: 61%
- Population Healthy Nuclei (%) [6]: 11%
- Population Hoechst High Intensity Objects (%) [6]: 30%
- Population Membrane Permeable-Phenotype (%) [6]: 0%
- Population Mitochondria Different-Phenotype (%) [6]: 100%
- Population Mitotic Cells (%) [6]: 0%
- Population Normal (%) [6]: 69%
- Population Pyknosed Nuclei (%) [6]: 27%
- Population Tubulin-Different-Phenotype (%) [6]: 100%
- Total Cell Count [6]: 63
- Population Apoptotic (%) [7]: 72%
- Population Fragmented Nuclei (%) [7]: 37%
- Population Healthy Nuclei (%) [7]: 46%
- Population Hoechst High Intensity Objects (%) [7]: 13%
- Population Membrane Permeable-Phenotype (%) [7]: 4%
- Population Mitochondria Different-Phenotype (%) [7]: 11%
- Population Mitotic Cells (%) [7]: 27%
- Population Normal (%) [7]: 86%
- Population Pyknosed Nuclei (%) [7]: 16%
- Total Cell Count [7]: 262
- Population Apoptotic (%) [8]: 66%
- Population Fragmented Nuclei (%) [8]: 60%
- Population Healthy Nuclei (%) [8]: 35%
- Population Hoechst High Intensity Objects (%) [8]: 20%
- Population Membrane Permeable-Phenotype (%) [8]: 6%
- Population Mitochondria Different-Phenotype (%) [8]: 10%
- Population Mitotic Cells (%) [8]: 33%
- Population Normal (%) [8]: 80%
- Population Pyknosed Nuclei (%) [8]: 3%
- Population Tubulin-Different-Phenotype (%) [8]: 16%
- Total Cell Count [8]: 105

Structure (SMILES): Cl.O=c1c2cccn2c2ccccc2n1CCCN1CCC(c2ccc(Cl)cc2)CC1
- Population Apoptotic (%) [1]: 68%
- Population Fragmented Nuclei (%) [1]: 21%
- Population Healthy Nuclei (%) [1]: 61%
- Population Hoechst High Intensity Objects (%) [1]: 12%
- Population Membrane Permeable-Phenotype (%) [1]: 10%
- Population Mitochondria Different-Phenotype (%) [1]: 15%
- Population Mitotic Cells (%) [1]: 31%
- Population Normal (%) [1]: 87%
- Population Pyknosed Nuclei (%) [1]: 17%
- Population Tubulin-Different-Phenotype (%) [1]: 40%
- Total Cell Count [1]: 123
- Population Apoptotic (%) [2]: 60%
- Population Fragmented Nuclei (%) [2]: 16%
- Population Healthy Nuclei (%) [2]: 73%
- Population Hoechst High Intensity Objects (%) [2]: 8%
- Population Membrane Permeable-Phenotype (%) [2]: 0%
- Population Mitochondria Different-Phenotype (%) [2]: 56%
- Population Mitotic Cells (%) [2]: 40%
- Population Normal (%) [2]: 91%
- Population Pyknosed Nuclei (%) [2]: 9%
- Population Tubulin-Different-Phenotype (%) [2]: 30%
- Total Cell Count [2]: 119
- Population Apoptotic (%) [3]: 48%
- Population Fragmented Nuclei (%) [3]: 28%
- Population Healthy Nuclei (%) [3]: 42%
- Population Hoechst High Intensity Objects (%) [3]: 30%
- Population Membrane Permeable-Phenotype (%) [3]: 5%
- Population Mitochondria Different-Phenotype (%) [3]: 52%
- Population Mitotic Cells (%) [3]: 51%
- Population Normal (%) [3]: 69%
- Population Pyknosed Nuclei (%) [3]: 28%
- Population Tubulin-Different-Phenotype (%) [3]: 84%
- Total Cell Count [3]: 175
- Population Apoptotic (%) [4]: 78%
- Population Fragmented Nuclei (%) [4]: 21%
- Population Healthy Nuclei (%) [4]: 57%
- Population Hoechst High Intensity Objects (%) [4]: 11%
- Population Membrane Permeable-Phenotype (%) [4]: 74%
- Population Mitochondria Different-Phenotype (%) [4]: 98%
- Population Mitotic Cells (%) [4]: 21%
- Population Normal (%) [4]: 89%
- Population Pyknosed Nuclei (%) [4]: 21%
- Population Tubulin-Different-Phenotype (%) [4]: 98%
- Total Cell Count [4]: 58
- Population Apoptotic (%) [5]: 48%
- Population Fragmented Nuclei (%) [5]: 28%
- Population Healthy Nuclei (%) [5]: 44%
- Population Hoechst High Intensity Objects (%) [5]: 11%
- Population Membrane Permeable-Phenotype (%) [5]: 12%
- Population Mitochondria Different-Phenotype (%) [5]: 10%
- Population Mitotic Cells (%) [5]: 51%
- Population Normal (%) [5]: 88%
- Population Pyknosed Nuclei (%) [5]: 27%
- Population Tubulin-Different-Phenotype (%) [5]: 45%
- Total Cell Count [5]: 121
- Population Apoptotic (%) [6]: 25%
- Population Fragmented Nuclei (%) [6]: 16%
- Population Healthy Nuclei (%) [6]: 70%
- Population Hoechst High Intensity Objects (%) [6]: 7%
- Population Membrane Permeable-Phenotype (%) [6]: 2%
- Population Mitochondria Different-Phenotype (%) [6]: 38%
- Population Mitotic Cells (%) [6]: 75%
- Population Normal (%) [6]: 92%
- Population Pyknosed Nuclei (%) [6]: 13%
- Population Tubulin-Different-Phenotype (%) [6]: 19%
- Total Cell Count [6]: 147
- Population Apoptotic (%) [7]: 67%
- Population Fragmented Nuclei (%) [7]: 21%
- Population Healthy Nuclei (%) [7]: 49%
- Population Hoechst High Intensity Objects (%) [7]: 39%
- Population Membrane Permeable-Phenotype (%) [7]: 7%
- Population Mitochondria Different-Phenotype (%) [7]: 40%
- Population Mitotic Cells (%) [7]: 32%
- Population Normal (%) [7]: 60%
- Population Pyknosed Nuclei (%) [7]: 29%
- Population Tubulin-Different-Phenotype (%) [7]: 63%
- Total Cell Count [7]: 193
- Population Apoptotic (%) [8]: 87%
- Population Fragmented Nuclei (%) [8]: 14%
- Population Healthy Nuclei (%) [8]: 64%
- Population Hoechst High Intensity Objects (%) [8]: 7%
- Population Membrane Permeable-Phenotype (%) [8]: 72%
- Population Mitochondria Different-Phenotype (%) [8]: 98%
- Population Mitotic Cells (%) [8]: 12%
- Population Normal (%) [8]: 92%
- Population Pyknosed Nuclei (%) [8]: 20%
- Population Tubulin-Different-Phenotype (%) [8]: 98%
- Total Cell Count [8]: 65
- Population Apoptotic (%) [9]: 45%
- Population Fragmented Nuclei (%) [9]: 43%
- Population Healthy Nuclei (%) [9]: 36%
- Population Hoechst High Intensity Objects (%) [9]: 14%
- Population Membrane Permeable-Phenotype (%) [9]: 11%
- Population Mitochondria Different-Phenotype (%) [9]: 2%
- Population Mitotic Cells (%) [9]: 54%
- Population Normal (%) [9]: 85%
- Population Pyknosed Nuclei (%) [9]: 19%
- Population Tubulin-Different-Phenotype (%) [9]: 47%
- Total Cell Count [9]: 142
- Population Apoptotic (%) [10]: 66%
- Population Fragmented Nuclei (%) [10]: 44%
- Population Healthy Nuclei (%) [10]: 52%
- Population Hoechst High Intensity Objects (%) [10]: 11%
- Population Membrane Permeable-Phenotype (%) [10]: 5%
- Population Mitochondria Different-Phenotype (%) [10]: 1%
- Population Mitotic Cells (%) [10]: 33%
- Population Normal (%) [10]: 88%
- Population Pyknosed Nuclei (%) [10]: 2%
- Population Tubulin-Different-Phenotype (%) [10]: 55%
- Total Cell Count [10]: 120
- Population Apoptotic (%) [11]: 81%
- Population Fragmented Nuclei (%) [11]: 28%
- Population Healthy Nuclei (%) [11]: 50%
- Population Hoechst High Intensity Objects (%) [11]: 48%
- Population Membrane Permeable-Phenotype (%) [11]: 2%
- Population Mitochondria Different-Phenotype (%) [11]: 46%
- Population Mitotic Cells (%) [11]: 18%
- Population Normal (%) [11]: 51%
- Population Pyknosed Nuclei (%) [11]: 22%
- Population Tubulin-Different-Phenotype (%) [11]: 78%
- Total Cell Count [11]: 193
- Population Apoptotic (%) [12]: 56%
- Population Fragmented Nuclei (%) [12]: 27%
- Population Healthy Nuclei (%) [12]: 52%
- Population Hoechst High Intensity Objects (%) [12]: 55%
- Population Membrane Permeable-Phenotype (%) [12]: 3%
- Population Mitochondria Different-Phenotype (%) [12]: 48%
- Population Mitotic Cells (%) [12]: 44%
- Population Normal (%) [12]: 44%
- Population Pyknosed Nuclei (%) [12]: 19%
- Population Tubulin-Different-Phenotype (%) [12]: 72%
- Total Cell Count [12]: 281
